Experimental data published in ChEMBL document CHEMBL4373712, “Bioactivatable Pseudotripeptidization of Cyclic Dipeptides To Increase the Affinity toward Oligopeptide Transporter 1 for Enhanced Oral Absorption: An Application to Cyclo(l-Hyp-l-Ser) (JBP485)” (J Med Chem, 2019).

What was measured:
[1] = Cmax in Sprague-Dawley rat assessed as JBP485 level at 100 mg/kg, po by LC-MS/MS analysis; type: ADME, organism-based; parameters: dose 100 mg/kg, route oral; settings: in vivo
Procedure, shortened: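 Male SD rats, 200-250 g, fasted 12 h with water, n=6. Oral dose of 12 mg/kg as JBP485 equivalent; dose-effect arms at 12 and 100 mg/kg. JBP485 given iv at 6 mg/kg as the reference. Jugular blood taken at 0.083-10 h. Plasma JBP485 by UPLC-MS/MS. Absolute F = (AUCpo×Div)/(AUCiv×Dpo)×100%, using AUC0-t.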

[2] = Terminal half-life in Sprague-Dawley rat at 6 mg/kg, iv by UPLC-MS/MS analysis; type: ADME, organism-based; settings: in vivo, read-out: beta t1/2 (converted)
Procedure, shortened: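 Fasted male SD rats given JBP485 6 mg/kg intravenously. Jugular blood sampled 0.083–10 h, plasma by UPLC-MS/MS; n=6.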

[3] = Tmax in Sprague-Dawley rat assessed as JBP485 level at 12 mg/kg, po by LC-MS/MS analysis; type: ADME, organism-based; settings: in vivo
Procedure, shortened: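 Male SD rats (200–250 g) fasted 12 h, given JBP485 or prodrug (calculated as JBP485) orally at 12 or 100 mg/kg. Jugular blood sampled 0.083–10 h, plasma JBP485 by UPLC-MS/MS; n=6.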

[4] = Ratio of half-life in pH 7.2 phosphate buffer to half-life in Sprague-Dawley rat liver homogenates; type: ADME, tissue-based; settings: tissue homogenate

Cmax [1] | half-life [2] | Tmax [3] | Ratio [4] | SMILES
95.96 nM/ml | 1.13 h | 1.25 h | – | O=C1N[C@@H](CO)C(=O)N2C[C@H](O)C[C@@H]12
– | – | – | 3 to 35 | CC(C)[C@H](N)C(=O)OC[C@@H]1NC(=O)[C@@H]2C[C@@H](O)CN2C1=O
